In ChEMBL document CHEMBL5724801, “EUbOPEN Chemogenomics Library - Multiplex” (2024):
“And” between values parts separate entries of the source, which are not always exact repeats. Identical values can stand only once.

How the values were obtained:
Format in all cases: toxicity, cell-based
[1] = system: Fibroblast; experiment: Multiplex assay against human fibroblast
Procedure, shortened: (§1)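 Per cents of healthy-nucleus cells form the tubulin, mitochondrial-mass and membrane-permeability phenotype values. Live cells were stained at seeding with Hoechst33342, BioTracker Green Microtubule Cytoskeleton Dye, MitoTracker Red and Annexin V Alexa Fluor 680. After compound addition they were imaged on a CQ1 microscope at 37°C and 5% CO2, and CellPathfinder machine-learning gating split them into Hoechst high-intensity objects or normal cells, normal cells into healthy, pyknosed or fragmented nuclei, and pyknosed cells into mitotic or apoptotic.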

[2] = system: U2OS; experiment: Multiplex assay against U2OS; settings: human; procedure, shortened: as §1
[3] = system: HEK-293T; experiment: Multiplex assay against HEK293T; settings: human; procedure, shortened: as §1
[4] = 12 h, 1 µM, compound concentration 1 uM
[5] = 12 h, 10 µM, compound concentration 10 uM
[6] = 24 h, 1 µM, compound concentration 1 uM
[7] = 24 h, 10 µM, compound concentration 10 uM
[8] = 48 h, 1 µM, compound concentration 1 uM
[9] = 48 h, 10 µM, compound concentration 10 uM

Nc1nc(-c2ccco2)c2cnn(Cc3ccccc3F)c2n1
Population Apoptotic (%) [1, 4]: 50% and 45%
Population Healthy Nuclei (%) [1, 4]: 78% and 50%
Population Hoechst High Intensity Objects (%) [1, 4]: 0% and 6%
Population Membrane Permeable-Phenotype (%) [1, 4]: 1% and 2%
Population Mitochondria Different-Phenotype (%) [1, 4]: 2% and 5%
Population Mitotic Cells (%) [1, 4]: 50% and 54%
Population Normal (%) [1, 4]: 99% and 93%
Population Pyknosed Nuclei (%) [1, 4]: 11% and 17%
Population Tubulin-Different-Phenotype (%) [1, 4]: 26% and 42%
Total Cell Count [1, 4]: 189 and 144
Population Apoptotic (%) [1, 5]: 54% and 47%
Population Fragmented Nuclei (%) [1, 5]: 16% and 39%
Population Healthy Nuclei (%) [1, 5]: 61% and 44%
Population Hoechst High Intensity Objects (%) [1, 5]: 8% and 10%
Population Membrane Permeable-Phenotype (%) [1, 5]: 0% and 5%
Population Mitochondria Different-Phenotype (%) [1, 5]: 7% and 13%
Population Mitotic Cells (%) [1, 5]: 45% and 52%
Population Normal (%) [1, 5]: 91% and 89%
Population Pyknosed Nuclei (%) [1, 5]: 21% and 16%
Population Tubulin-Different-Phenotype (%) [1, 5]: 38% and 51%
Total Cell Count [1, 5]: 123 and 147
Population Apoptotic (%) [1, 6]: 50% and 56%
Population Healthy Nuclei (%) [1, 6]: 82% and 53%
Population Hoechst High Intensity Objects (%) [1, 6]: 0% and 6%
Population Membrane Permeable-Phenotype (%) [1, 6]: 0% and 4%
Population Mitochondria Different-Phenotype (%) [1, 6]: 2% and 5%
Population Mitotic Cells (%) [1, 6]: 50% and 43%
Population Normal (%) [1, 6]: 100% and 93%
Population Pyknosed Nuclei (%) [1, 6]: 7% and 17%
Population Tubulin-Different-Phenotype (%) [1, 6]: 24% and 37%
Total Cell Count [1, 6]: 180 and 139
Population Apoptotic (%) [1, 7]: 70% and 43%
Population Fragmented Nuclei (%) [1, 7]: 19% and 43%
Population Healthy Nuclei (%) [1, 7]: 66% and 44%
Population Hoechst High Intensity Objects (%) [1, 7]: 6% and 8%
Population Mitochondria Different-Phenotype (%) [1, 7]: 8% and 5%
Population Mitotic Cells (%) [1, 7]: 29% and 56%
Population Normal (%) [1, 7]: 93% and 91%
Population Pyknosed Nuclei (%) [1, 7]: 14% and 11%
Population Tubulin-Different-Phenotype (%) [1, 7]: 39% and 46%
Total Cell Count [1, 7]: 127 and 147
Population Apoptotic (%) [1, 8]: 45% and 57%
Population Fragmented Nuclei (%) [1, 8]: 16% and 41%
Population Healthy Nuclei (%) [1, 8]: 77% and 48%
Population Hoechst High Intensity Objects (%) [1, 8]: 3% and 6%
Population Membrane Permeable-Phenotype (%) [1, 8]: 2% and 4%
Population Mitochondria Different-Phenotype (%) [1, 8]: 1% and 9%
Population Mitotic Cells (%) [1, 8]: 54% and 42%
Population Normal (%) [1, 8]: 96% and 93%
Population Pyknosed Nuclei (%) [1, 8]: 6% and 10%
Population Tubulin-Different-Phenotype (%) [1, 8]: 26% and 37%
Total Cell Count [1, 8]: 182 and 147
Population Apoptotic (%) [1, 9]: 80% and 50%
Population Fragmented Nuclei (%) [1, 9]: 25% and 50%
Population Healthy Nuclei (%) [1, 9]: 65% and 38%
Population Hoechst High Intensity Objects (%) [1, 9]: 9% and 5%
Population Membrane Permeable-Phenotype (%) [1, 9]: 0% and 16%
Population Mitochondria Different-Phenotype (%) [1, 9]: 10%
Population Mitotic Cells (%) [1, 9]: 20% and 50%
Population Normal (%) [1, 9]: 90% and 94%
Population Pyknosed Nuclei (%) [1, 9]: 9% and 10%
Population Tubulin-Different-Phenotype (%) [1, 9]: 27% and 51%
Total Cell Count [1, 9]: 115 and 155
Population Apoptotic (%) [2, 4]: 82% and 92%
Population Fragmented Nuclei (%) [2, 4]: 23%
Population Healthy Nuclei (%) [2, 4]: 68% and 64%
Population Hoechst High Intensity Objects (%) [2, 4]: 1% and 0%
Population Membrane Permeable-Phenotype (%) [2, 4]: 4% and 12%
Population Mitochondria Different-Phenotype (%) [2, 4]: 2% and 5%
Population Mitotic Cells (%) [2, 4]: 17% and 7%
Population Normal (%) [2, 4]: 98% and 99%
Population Pyknosed Nuclei (%) [2, 4]: 8% and 12%
Population Tubulin-Different-Phenotype (%) [2, 4]: 3% and 8%
Total Cell Count [2, 4]: 280 and 109
Population Apoptotic (%) [2, 5]: 87% and 77%
Population Fragmented Nuclei (%) [2, 5]: 41% and 20%
Population Healthy Nuclei (%) [2, 5]: 45% and 72%
Population Hoechst High Intensity Objects (%) [2, 5]: 5% and 0%
Population Membrane Permeable-Phenotype (%) [2, 5]: 10% and 5%
Population Mitochondria Different-Phenotype (%) [2, 5]: 4% and 5%
Population Mitotic Cells (%) [2, 5]: 12% and 22%
Population Normal (%) [2, 5]: 94% and 99%
Population Pyknosed Nuclei (%) [2, 5]: 12% and 7%
Population Tubulin-Different-Phenotype (%) [2, 5]: 7% and 1%
Total Cell Count [2, 5]: 197 and 125
Population Apoptotic (%) [2, 6]: 96% and 84%
Population Fragmented Nuclei (%) [2, 6]: 19% and 18%
Population Healthy Nuclei (%) [2, 6]: 70% and 71%
Population Hoechst High Intensity Objects (%) [2, 6]: 1% and 4%
Population Membrane Permeable-Phenotype (%) [2, 6]: 4% and 10%
Population Mitochondria Different-Phenotype (%) [2, 6]: 1% and 3%
Population Normal (%) [2, 6]: 98% and 95%
Population Pyknosed Nuclei (%) [2, 6]: 9% and 10%
Population Tubulin-Different-Phenotype (%) [2, 6]: 2% and 8%
Total Cell Count [2, 6]: 332 and 127
Population Apoptotic (%) [2, 7]: 82% and 90%
Population Fragmented Nuclei (%) [2, 7]: 38% and 19%
Population Healthy Nuclei (%) [2, 7]: 53% and 73%
Population Hoechst High Intensity Objects (%) [2, 7]: 5% and 1%
Population Membrane Permeable-Phenotype (%) [2, 7]: 7% and 5%
Population Mitochondria Different-Phenotype (%) [2, 7]: 3% and 0%
Population Mitotic Cells (%) [2, 7]: 17% and 9%
Population Normal (%) [2, 7]: 94% and 98%
Population Pyknosed Nuclei (%) [2, 7]: 7%
Population Tubulin-Different-Phenotype (%) [2, 7]: 5% and 4%
Total Cell Count [2, 7]: 230 and 157
Population Apoptotic (%) [2, 8]: 94% and 95%
Population Fragmented Nuclei (%) [2, 8]: 17% and 16%
Population Healthy Nuclei (%) [2, 8]: 74% and 67%
Population Hoechst High Intensity Objects (%) [2, 8]: 1% and 6%
Population Membrane Permeable-Phenotype (%) [2, 8]: 2% and 5%
Population Mitochondria Different-Phenotype (%) [2, 8]: 2% and 5%
Population Mitotic Cells (%) [2, 8]: 5% and 4%
Population Normal (%) [2, 8]: 98% and 93%
Population Pyknosed Nuclei (%) [2, 8]: 7% and 15%
Population Tubulin-Different-Phenotype (%) [2, 8]: 2% and 1%
Population Apoptotic (%) [2, 9]: 95% and 86%
Population Fragmented Nuclei (%) [2, 9]: 37% and 23%
Population Healthy Nuclei (%) [2, 9]: 51% and 69%
Population Hoechst High Intensity Objects (%) [2, 9]: 11% and 2%
Population Membrane Permeable-Phenotype (%) [2, 9]: 17% and 12%
Population Mitochondria Different-Phenotype (%) [2, 9]: 6%
Population Mitotic Cells (%) [2, 9]: 4% and 13%
Population Normal (%) [2, 9]: 88% and 97%
Population Pyknosed Nuclei (%) [2, 9]: 10% and 7%
Population Tubulin-Different-Phenotype (%) [2, 9]: 11% and 6%
Total Cell Count [2, 9]: 252 and 196
Population Apoptotic (%) [3, 4]: 37% and 36%
Population Fragmented Nuclei (%) [3, 4]: 6% and 5%
Population Healthy Nuclei (%) [3, 4]: 76% and 81%
Population Hoechst High Intensity Objects (%) [3, 4]: 9% and 11%
Population Membrane Permeable-Phenotype (%) [3, 4]: 0%
Population Mitochondria Different-Phenotype (%) [3, 4]: 58% and 64%
Population Mitotic Cells (%) [3, 4]: 62% and 63%
Population Normal (%) [3, 4]: 90% and 88%
Population Pyknosed Nuclei (%) [3, 4]: 16% and 13%
Population Tubulin-Different-Phenotype (%) [3, 4]: 41% and 23%
Total Cell Count [3, 4]: 300 and 404
Population Apoptotic (%) [3, 5]: 33% and 40%
Population Fragmented Nuclei (%) [3, 5]: 7% and 6%
Population Healthy Nuclei (%) [3, 5]: 73% and 76%
Population Hoechst High Intensity Objects (%) [3, 5]: 8% and 12%
Population Membrane Permeable-Phenotype (%) [3, 5]: 0%
Population Mitochondria Different-Phenotype (%) [3, 5]: 61% and 68%
Population Mitotic Cells (%) [3, 5]: 66% and 60%
Population Normal (%) [3, 5]: 91% and 87%
Population Pyknosed Nuclei (%) [3, 5]: 19% and 17%
Population Tubulin-Different-Phenotype (%) [3, 5]: 43% and 26%
Total Cell Count [3, 5]: 306 and 265
Population Apoptotic (%) [3, 6]: 30% and 28%
Population Fragmented Nuclei (%) [3, 6]: 7% and 9%
Population Healthy Nuclei (%) [3, 6]: 77% and 81%
Population Hoechst High Intensity Objects (%) [3, 6]: 7% and 5%
Population Membrane Permeable-Phenotype (%) [3, 6]: 0%
Population Mitochondria Different-Phenotype (%) [3, 6]: 36% and 46%
Population Mitotic Cells (%) [3, 6]: 69% and 71%
Population Normal (%) [3, 6]: 92% and 94%
Population Pyknosed Nuclei (%) [3, 6]: 15% and 9%
Population Tubulin-Different-Phenotype (%) [3, 6]: 26% and 17%
Total Cell Count [3, 6]: 396 and 514
Population Apoptotic (%) [3, 7]: 38% and 35%
Population Fragmented Nuclei (%) [3, 7]: 11%
Population Healthy Nuclei (%) [3, 7]: 67%
Population Hoechst High Intensity Objects (%) [3, 7]: 6% and 10%
Population Membrane Permeable-Phenotype (%) [3, 7]: 2% and 0%
Population Mitochondria Different-Phenotype (%) [3, 7]: 52% and 59%
Population Mitotic Cells (%) [3, 7]: 61% and 64%
Population Normal (%) [3, 7]: 93% and 89%
Population Pyknosed Nuclei (%) [3, 7]: 21%
Population Tubulin-Different-Phenotype (%) [3, 7]: 31% and 23%
Total Cell Count [3, 7]: 334 and 328
Population Apoptotic (%) [3, 8]: 32% and 28%
Population Fragmented Nuclei (%) [3, 8]: 12% and 14%
Population Healthy Nuclei (%) [3, 8]: 75% and 78%
Population Hoechst High Intensity Objects (%) [3, 8]: 3% and 4%
Population Membrane Permeable-Phenotype (%) [3, 8]: 1%
Population Mitochondria Different-Phenotype (%) [3, 8]: 31% and 21%
Population Mitotic Cells (%) [3, 8]: 67% and 71%
Population Normal (%) [3, 8]: 96% and 95%
Population Pyknosed Nuclei (%) [3, 8]: 12% and 7%
Population Tubulin-Different-Phenotype (%) [3, 8]: 18% and 14%
Total Cell Count [3, 8]: 641 and 769
Population Apoptotic (%) [3, 9]: 36% and 28%
Population Fragmented Nuclei (%) [3, 9]: 16% and 13%
Population Healthy Nuclei (%) [3, 9]: 73% and 74%
Population Hoechst High Intensity Objects (%) [3, 9]: 7%
Population Membrane Permeable-Phenotype (%) [3, 9]: 0%
Population Mitochondria Different-Phenotype (%) [3, 9]: 42% and 43%
Population Mitotic Cells (%) [3, 9]: 63% and 71%
Population Normal (%) [3, 9]: 92%
Population Pyknosed Nuclei (%) [3, 9]: 9% and 12%
Population Tubulin-Different-Phenotype (%) [3, 9]: 19% and 15%
Total Cell Count [3, 9]: 412 and 398
